Laboratory results: ChEMBL document CHEMBL4311948, “Exploring the Natural Piericidins as Anti-Renal Cell Carcinoma Agents Targeting Peroxiredoxin 1” (J Med Chem, 2019)
Activity calls are given as the source filed them. The calls are words filed in the database; no cut-off is given here.

Columns and labels:
HK-2 = test: Cytotoxicity against human HK2 cells assessed as reduction in cell viability measured after 72 hrs by CCK8 assay; format: cell-based; conditions: HK-2, 72 h
Summary of the method: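 Cells were grown in 10% FBS medium: MEM for ACHN, RPMI1640 for OS-RC-2 and 786-O, DMEM for HK-2. They were seeded at 400–800 cells/well in 384-well plates and treated with a range of compound concentrations or solvent control, with sorafenib as positive control. After 72 h, CCK-8 absorbance was read at 450 nm in triplicate, and IC50 was taken from dose-response curves.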

ACHN [1] = test: Cytotoxicity against human ACHN cells harboring shPRDX1 gene assessed as reduction in cell viability measured after 72 hrs by CCK8 assay; format: functional, cell-based; conditions: Homo sapiens, ACHN, 72 h; read-out: IC50
Summary of the method: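 Transfectants were selected with puromycin (1 μg/mL), and knockdown was confirmed by immunoblot. Viability was read by CCK-8 after 72 h of compound exposure in 384-well plates at 400–800 cells/well in MEM with 10% FBS, and IC50 was taken from dose-response curves.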

ACHN [2] = test: Down regulation of LDHA mRNA expression in human ACHN cells at 25 to 50 nM measured after 24 hrs by qRT-PCR analysis; format: functional, cell-based
ACHN [3] = test: Antioxidant activity in human ACHN cells harboring shPRDX1 gene assessed as reduction in reactive oxygen species level at 25 to 50 nM measured after 24 hrs by Cell-rox reagent-based flow cytometry; format: functional
Summary of the method: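 ACHN cells grown 24 h in MEM + 10% FBS, reseeded at 2 × 10^4 cells/well and exposed to 0, 25 or 50 nM for 24 h. Harvested cells loaded with CellROX oxidative stress reagent 5 μM, 30 min at 37 °C in the dark, then read by flow cytometry. shPRDX1 line: stable knockdown selected with puromycin (1 μg/mL) before dosing. Mean ± SD.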

ACHN [4] = test: Antiproliferative activity against human ACHN cells assessed as inhibition of cell proliferation at 50 nM measured after 24 to 72 hrs by holographic microscopy; format: functional, cell-based
Summary of the method: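 2×10^5 ACHN cells plated per well and allowed to adhere 24 h. 50 nM then added. Label-free digital holographic microscopy (Holomonitor M4) automatically tracked cell movement, morphology and thickness over time.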

ACHN [5] = test: Induction of apoptosis in human ACHN cells assessed as viable cells at 50 nM measured after 24 hrs by Annexin V-FITC/propidium iodide staining based flow cytometry (reference value: 100%); format: functional; conditions: read-out: Activity
ACHN [6] = test: Induction of apoptosis in human ACHN cells assessed as late apoptotic cells at 50 nM measured after 48 hrs by Annexin V-FITC/propidium iodide staining based flow cytometry (reference value: 0%); format: functional
ACHN [7] = test: Induction of apoptosis in human ACHN cells assessed as necrotic cells at 50 nM measured after 48 hrs by Annexin V-FITC/propidium iodide staining based flow cytometry (reference value: 0%); format: functional
[8] = Toxicity in Balb/c nu/nu mouse xenografted with human ACHN cells assessed as decrease in body weight at 0.8 mg/kg, ip administered once daily for 21 days; format: organism-based; conditions: in vivo, 504 h
Summary of the method: (§1)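 Male athymic Balb/c nu/nu mice, four weeks old, acclimatised 1 week. 10^7 ACHN cells in 0.2 mL PBS injected into the right flank. At about 150 mm3, mice randomised into PBS control or 0.8 mg/kg groups, dosed ip daily for three weeks. Tumours measured by caliper (volume = 0.5 × L × W²) with body weight recorded. Endpoint tumour weight, sections stained by H&E and TUNEL. Tissue lysed for immunoblot.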

Mus musculus = test: Up regulation of PRDX1 mRNA expression in human ACHN cells xenografted Balb/c nu/nu mouse at 0.8 mg/kg, ip administered once daily for 21 days measured post-last dose by qRT-PCR analysis; format: functional, organism-based
ACHN [9] = test: Antitumor activity against human ACHN cells xenografted in Balb/c nu/nu mouse assessed as tumor growth inhibition at 0.8 mg/kg, ip administered once daily for 21 days measured post-last dose by TUNEL staining-based assay; format: functional, organism-based; summary of the method: as §1
ACHN [10] = test: Antitumor activity against human ACHN cells xenografted in Balb/c nu/nu mouse assessed as tumor growth inhibition at 0.8 mg/kg, ip administered once daily for 21 days measured post-last dose by H and E staining-based assay; format: functional, organism-based; summary of the method: as §1

Compound: C/C=C(\C)[C@H](O)[C@H](C)/C=C(C)/C=C/C/C(C)=C/Cc1nc(OC)c(OC)c(O)c1C [PIERICIDIN A]
- IC50 (HK-2): > 100 µM
- IC50 (ACHN [1]): 1.6 µM
- Activity (ACHN [2]): Active
- Activity (ACHN [3]): Active
- Activity (ACHN [4]): Active
- viability at 0.05 µM (ACHN [5]): 81.9%
- Activity (ACHN [6]): 7.4%
- Activity (ACHN [7]): 75.6%
- Activity [8]: Non-Toxic
- Activity (Mus musculus): Active
- TGI (ACHN [9]): Active
- TGI (ACHN [10]): Active
